Results reported in PMC6601336 (ACS chemical biology, 2019).
Numbering of substitutions follows the chain as printed.

Columns and labels:
[1] = target: T1, LasR A127W (Pseudomonas aeruginosa, UniProt P25084, A127W); test: E. coli lasB-lux reporter assay, LasR A127W; type: cell-based; settings: read-out: EC50 in the plasB-lux assay, NR = non-responsive
T1 sequence (P25084 1-239 A127W): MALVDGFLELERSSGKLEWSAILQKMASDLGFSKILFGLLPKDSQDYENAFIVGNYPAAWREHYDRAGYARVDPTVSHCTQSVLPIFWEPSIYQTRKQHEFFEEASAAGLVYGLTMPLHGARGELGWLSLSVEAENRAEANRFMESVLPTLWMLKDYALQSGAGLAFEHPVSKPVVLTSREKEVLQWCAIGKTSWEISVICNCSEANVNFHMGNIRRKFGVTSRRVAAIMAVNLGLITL

[2] = target: T2, LasR T75V/Y93F/A127W (Pseudomonas aeruginosa, UniProt P25084, A127W/T75V/Y93F); test: E. coli lasB-lux reporter assay, LasR T75V/Y93F/A127W; type: cell-based; settings: read-out: EC50 in the plasB-lux assay; LasR T75V/Y93F/A127W; NR = non-responsive
T2 sequence (P25084 1-239 T75V/Y93F/A127W): T1 sequence (P25084 1-239 A127W) with T75V, Y93F

[3] = system: pyocyanin production; settings: cited from earlier work
[4] = system: luciferase; test: Off-target inhibition of luciferase in the E. coli lasB-lux reporter strain; type: cell-based; settings: high concentrations (>10 μM)
[5] = target: T3, LasR Y93F (Pseudomonas aeruginosa, UniProt P25084, Y93F); test: E. coli lasB-lux reporter assay, LasR Y93F; type: cell-based; settings: read-out: EC50 in the plasB-lux assay; LasR Y93F; NR = non-responsive
T3 sequence (P25084 1-239 Y93F): T1 sequence (P25084 1-239 A127W) with Y93F, W127A

[6] = target: T4, LasR T75V/Y93F (Pseudomonas aeruginosa, UniProt P25084, T75V/Y93F); test: E. coli lasB-lux reporter assay, LasR T75V/Y93F; type: cell-based; settings: read-out: EC50 in the plasB-lux assay; LasR T75V/Y93F
T4 sequence (P25084 1-239 T75V/Y93F): T1 sequence (P25084 1-239 A127W) with T75V, Y93F, W127A

[7] = target: T5, LasR Y93F/A127W (Pseudomonas aeruginosa, UniProt P25084, A127W/Y93F); test: E. coli lasB-lux reporter assay, LasR Y93F/A127W; type: cell-based; settings: read-out: EC50 in the plasB-lux assay; LasR Y93F/A127W; NR = non-responsive
T5 sequence (P25084 1-239 Y93F/A127W): T1 sequence (P25084 1-239 A127W) with Y93F

[8] = system: LasR; settings: cited from earlier work
[9] = target: T6, LasR T75V (Pseudomonas aeruginosa, UniProt P25084, T75V); test: E. coli lasB-lux reporter assay, LasR T75V; type: cell-based; settings: read-out: EC50 in the plasB-lux assay; LasR T75V; NR = non-responsive
T6 sequence (P25084 1-239 T75V): T1 sequence (P25084 1-239 A127W) with T75V, W127A

[10] = target: T7, WT LasR LBD (Pseudomonas aeruginosa, UniProt P25084); test: Protein solubility assay, WT LasR LBD produced in E. coli; type: cell-based; settings: induction at 25°C; 10 μM compound
T7 sequence (P25084 1-173 limits assumed): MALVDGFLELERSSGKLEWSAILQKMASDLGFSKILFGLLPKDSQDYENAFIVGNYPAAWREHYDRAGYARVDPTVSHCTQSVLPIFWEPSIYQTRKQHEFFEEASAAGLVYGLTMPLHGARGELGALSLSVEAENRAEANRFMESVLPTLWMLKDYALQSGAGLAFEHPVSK
Outline: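 E. coli BL21(DE3) with plasmid-borne 6xHis-WT LasR LBD were grown overnight, diluted 1:500 in LB with ampicillin and grown to OD600 0.5. Cells were induced with 1 mM IPTG plus test compound at 10 μM final, then shaken 4 h at 25°C or 37°C. Whole-cell lysate and soluble fractions were compared by band intensity. Fraction soluble = soluble band / whole-cell lysate band.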

Substance: meta-bromo-thiolactone [mBTL, reference compound]
- EC50 [1]: 60 nM
- EC50 [2]: 10 nM
- effect on pyocyanin [3]: inhibiting pyocyanin
- off-target inhibition of luciferase [4]: caused off-target inhibition of luciferase
- EC50 [5]: 10 nM
- EC50 [6]: 10 nM
- EC50 [7]: 9 nM
- activity on LasR [8]: is a LasR agonist
- EC50 [9]: 6 nM
- soluble WT LasR LBD [10]: yielded soluble WT LasR LBD
